Sampled rows, rich in hits. Any-hit rate of the full collection: about 1.1%.
Bfl-1 A1 inh – inhibitors of the anti-apoptotic protein A1, read as caspase activation; AID 2462; 0.066% of 330,000 active; caspase activation, % (no concentration beside the values); MEF A1-2A-BIM cells, Caspase-Glo 3/7 luminescence, 3 h; percent of clofoctol response, vehicle zero;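 active = over half of replicate activation scores above 10%, or exactly half above 10 with the replicate mean above 10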
SKN-1 inh – inhibitors of C. elegans SKN-1. C. elegans VP596 Pgst-4::GFP/RFP ratio, acrylamide-induced, 24 h. inhibition, % at 21.8 µM. 0.49% of 360,000 active. AID 624304;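 active = interference check ratio from 0.5 to 1.5 plus GFP to RFP signal ratio inhibition reaching or exceeding a fixed threshold, cut at about 30% in these data, passing the limit was not always enough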
GC-B act – GC-B (human) receptor activation | HEK293-GC-B cells, CNP EC30, cGMP TR-FRET; 0% at EC30 CNP, 100% saturating CNP | activation, % at 10 µM | 0.11% of 370,000 active | AID 1920062;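 active = activation at 10 µM reaching about 35% in either raw or pattern-adjusted values, limit read from the data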
Target sequence (P20594 whole entry, looked up): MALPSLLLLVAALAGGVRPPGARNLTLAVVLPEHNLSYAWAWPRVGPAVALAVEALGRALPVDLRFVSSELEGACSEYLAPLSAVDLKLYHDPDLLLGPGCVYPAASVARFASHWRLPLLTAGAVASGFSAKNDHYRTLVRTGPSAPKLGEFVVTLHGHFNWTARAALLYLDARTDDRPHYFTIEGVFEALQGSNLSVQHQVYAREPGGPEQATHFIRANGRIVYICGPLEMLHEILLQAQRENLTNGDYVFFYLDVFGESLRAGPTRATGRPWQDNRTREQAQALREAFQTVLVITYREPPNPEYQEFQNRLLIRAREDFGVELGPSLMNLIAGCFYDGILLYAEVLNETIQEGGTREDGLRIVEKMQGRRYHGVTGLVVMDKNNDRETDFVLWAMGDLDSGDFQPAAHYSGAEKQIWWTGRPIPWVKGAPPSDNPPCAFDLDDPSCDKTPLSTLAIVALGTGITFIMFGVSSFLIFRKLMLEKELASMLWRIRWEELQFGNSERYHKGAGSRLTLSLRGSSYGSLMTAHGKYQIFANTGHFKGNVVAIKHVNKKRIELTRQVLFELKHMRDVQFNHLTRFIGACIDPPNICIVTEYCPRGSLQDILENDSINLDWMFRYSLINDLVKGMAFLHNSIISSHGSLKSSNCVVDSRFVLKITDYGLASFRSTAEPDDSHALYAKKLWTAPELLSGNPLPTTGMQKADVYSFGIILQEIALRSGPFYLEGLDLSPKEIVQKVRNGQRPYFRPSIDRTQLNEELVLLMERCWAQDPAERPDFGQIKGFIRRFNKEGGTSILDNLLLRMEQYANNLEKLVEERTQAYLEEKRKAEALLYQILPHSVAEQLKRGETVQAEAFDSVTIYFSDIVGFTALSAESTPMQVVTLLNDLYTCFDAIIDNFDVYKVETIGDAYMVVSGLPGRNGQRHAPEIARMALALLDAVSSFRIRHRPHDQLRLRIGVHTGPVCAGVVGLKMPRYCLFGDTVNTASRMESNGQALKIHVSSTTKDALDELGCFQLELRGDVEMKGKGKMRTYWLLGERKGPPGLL
NPR1 activator – GC-A (human) enzyme activation; activation, % at 10 µM; 0.14% of 370,000 active; HEK293 GC-A cells, cGMP TR-FRET, EC30 ANP; 0% at EC30 ANP, 100% saturating ANP; P16066; in the data active = activation above about 40%
TbMetRS inhib – Trypanosoma brucei MetRS inhibition; inhibition, % at 11.9 µM; AID 624268; 0.4% of 360,000 active; purified T. brucei MetRS, ATP depletion, Kinase-Glo luminescence;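 active = inhibition above a per-plate cutoff of the control wells' mean inhibition plus 3 SD, cut at about 5.5% in these data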;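 also: 0% = DMSO wells median and 100% = median of wells with control inhibitor compound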
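Test system – parasite MetRS enzyme · Reagent – substrates ATP, L-methionine and bulk Escherichia coli tRNA · Doses – 11.9 µM compound single dose, 0.9% DMSO · Times – 15 min enzyme-compound preincubation, 2 h reaction, 10 min detection, 25 °C · Signal – Kinase-Glo luminescence, ATP depletion format · Controls – DMSO-only wells as low control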
MT1-MMP act inh – MT1-MMP (human) activation inhibition | 0.061% of 360,000 active | GFP/RFP ratio change, % at 20 µM | HT1080 RFP-PRO-GFP cells, GFP/RFP ratio fluorescence, overnight; percent of plate control window, DMSO zero | P50281;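 active = GFP/RFP ratio change of at least 30% with cell ATP level not reduced by more than half and red fluorescence within 50% of control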
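system = RFP-PRO-GFP reporter HT1080 cells | dosing = 20 µM single dose, 1% DMSO | timing = overnight cell settling, then overnight compound exposure, 37 °C, 5% CO2 | read-out basis = GFP/RFP fluorescence ratio | controls = DMSO and RFP-L50D-GFP cell wells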
An asterisk follows results filed as active; ? = inconclusive; . = no result shown.

SMILES	Bfl-1 A1 inh	SKN-1 inh	GC-B act	NPR1 activator	TbMetRS inhib	MT1-MMP act inh
CCN=c1scc(-c2ccc(F)cc2)n1/N=C/c1ccccn1	-1	45*	-2	-3	-1	1
CC12CCC(=O)N1C(C(=O)Nc1nc(-c3ccc(F)c(F)c3)cs1)CS2 (stereo not drawn)	0	-1	3	43*	0	-1
Cc1cc2c(c(=O)n1C1CC1)C(c1cccc(Cl)c1)C(C#N)=C(N)O2 (stereo not drawn)	0	-1	-3	-5	63*	2
O=C(CCc1ccccc1)N[C@H]1[C@@H](OC(=O)c2cccnc2)CCC[C@]12C(=O)N(Cc1ccccc1)c1ccccc12	.	.	-11	-12	.	.
C=CCN(CC#CC1=CCCCC1)Cc1ccc(OC)cc1OC	.	.	-4	1	.	.
CCN(CC)S(=O)(=O)c1cccc(NC(=O)CSc2nc3ccccc3[nH]2)c1	0	1	-9	-4	2	-1
O=[N+]([O-])c1ccc2c(c1)C(N1CCOCC1)/C(=C/COc1ccc(F)cc1)O2 (stereo not drawn)	0	3	-2	16	0	-3
CCOc1ccc2[nH]c3c(NCCCOC)ncnc3c2c1	2	3	1	-1	2	12
Fc1cc(Cl)cc2ccc(-c3ccccc3)nc12	.	36*	-6	-2	1	4
Cc1c(C(=O)N(C)c2ccc(Cl)cc2)cnn1-c1ccccc1	0	38*	-11	-17	0	1
O=C(c1ccccc1)c1cc([N+](=O)[O-])ccc1N1CCOCC1	-2	7	-8	-6	0	14
CCOc1ccc(/C=C/C2=Cc3c(sc(NC(=O)CSc4n[nH]c(N)n4)c3C#N)C(C)(C)C2)cc1	0	37*	-3	-10	0	-48
Cc1cc(Br)c(NC(=O)COC(=O)CSc2nnc(-c3ccc(Cl)cc3)o2)c(Br)c1	1	-1	-12	60*	0	1
c1ccc(-c2ccc(-c3nc(-c4ccccn4)no3)cc2)cc1	0	63*	.	.	-4	4
C=CC(=O)NC1CCCCN(CC)C1=O (stereo not drawn)	.	.	-3	4	.	.
CC(C)C[C@H](NC(C)(C)C(=O)NC1CCCCC1)C(=O)NCCc1c[nH]c2ccccc12	.	.	-13	0	.	.
COc1ccc(-c2cc(C#N)nc(Oc3ccc(Cl)cc3)n2)cc1	0	-3	-2	5	0	2
CCc1ccccc1NC(=O)CSc1nc(-c2ccccc2)nn1C(=O)c1cccc([N+](=O)[O-])c1	0	.	.	.	.	.
O=C(Cn1nnc(-c2ccccc2F)n1)Nc1ccc(Cl)cc1	.	.	-3	5	.	.
COc1ccc(NC(=O)c2cccs2)cc1NC(=O)c1ccco1	0	-2	-3	2	1	11
CN(N=Cc1ccc([N+](=O)[O-])cc1)c1ccccn1	.	48*	-2	-3	0	-2
N#Cc1cc(N2CCCCC2)c([N+](=O)[O-])cc1C#N	1	10	-10	-5	-1	11
O=C(CN1C(=O)NC2(CCCC2)C1=O)Nc1nc(-c2ccc(F)cc2)cs1	1	6	7	45*	-1	7
COC(=O)c1cc(-c2cc(F)cc(OC)c2)c(=O)n2c1CCC2	.	.	-1	0	.	.
COc1cccc(-c2nnc3n2N=C(c2ccc(Cl)cc2)CS3)c1	.	.	13	14	.	.
SMILES	Bfl-1 A1 inh	SKN-1 inh	GC-B act	NPR1 activator	TbMetRS inhib	MT1-MMP act inh
Clc1ccc2oc(-c3cccnc3)nc2c1	-8	50*	-1	2	-1	-4
Cc1ccnc(SCc2cc(=O)c(OC(=O)c3ccc(C#N)cc3)co2)n1	.	.	-8	-2	.	.
Oc1ccc(/C=C/c2ccnc3ccccc23)cc1	-4	-1	-9	-16	1	-19
Cc1[nH]c2ccc(C(=O)N3CCN(c4cccc(Cl)c4)CC3)cc2c1C	0	9	-1	-3	0	0
CCCCn1c2nc3ccccc3nc2c2c(=O)n(CCC(C)C)cnc21	1	3	9	17	-1	2
Nc1ccc(CSc2ccc(Cl)cc2)c(Cl)c1	.	45*	0	0	0	4
CCN(C(=O)CSc1nc2ccc(OC)cc2[nH]1)C1CCS(=O)(=O)C1 (stereo not drawn)	1	27	-3	-2	0	-1
O=C(NCCc1ccccc1)OCc1cn(Cc2cc(F)ccc2F)nn1	.	.	1	2	.	.
O=C(CSc1nnc(COc2ccc(Br)cc2)o1)NC1CCCCC1	0	10	3	7	0	-3
CCCCOC(=O)CSc1nnc(-c2ccc(Cl)cc2Cl)o1	0	1	5	67*	0	7
Fc1ccc(Nc2cccc3nccnc23)cc1	-3	45*	-4	1	0	2
CN(C)CC(=O)N[C@@H]1C[C@@H]2O[C@@H](CO)CC[C@@H]2O[C@@H]1CCc1ccc(-c2ccc(F)cc2)cc1	.	.	-1	16	.	.
COc1ccc(Cn2cc(CN3[C@H](CC(C)C)COc4cc(Br)ccc4S3(=O)=O)nn2)cc1	.	.	7	-2	.	.
Cc1ccc(-c2nc(-c3ccccn3)no2)cc1Cl	-13	11	-5	-1	-1	4
Fc1ccc(-c2nc(-c3cnccn3)no2)c(Cl)c1	-7	38*	-1	16	0	-1
O=C1OCCC1Sc1nnc(-c2ccc(Cl)cc2Cl)o1 (stereo not drawn)	-3	-9	2	70*	0	4
Clc1ccc2oc(SCc3cccnc3)nc2c1	1	41*	-2	2	0	-4
CCCCn1c(NCc2ccccc2O)nc2ccccc21	0	-4	-19	-15	3	3
CN1[C@@H](Cc2ccccc2)COc2cccc(F)c2S1(=O)=O	.	.	-1	1	.	.
Cc1cc(OCCCCN2C(=O)NC(C)(C)C2=O)cc(C)c1Cl	?	39*	-8	15	-1	0
Cc1c(C(=O)NCCC2=CCCCC2)oc2ccc(S(=O)(=O)N3CCOCC3)cc12	-1	37*	6	8	0	-7
COc1ccc(Cl)cc1C(=O)Nc1ccccc1N1CCCCC1	0	35*	-6	-12	-1	-5
CC1=C/C(=N\OS(=O)(=O)c2ccccc2)C(C)=CC1=O	17*	-3	.	.	0	-23
COc1ccc(COC[C@H](C)N2C[C@@H](C)[C@H](CN(C)S(=O)(=O)c3ccc(F)cc3)OCCCC[C@H](C)Oc3ccc(NC(=O)Nc4ccccc4)cc3C2=O)cc1	.	.	1	-2	.	.
